Data: ChEMBL document CHEMBL1153787, “Unsaturated dideoxy fluoro-ketopyranosyl nucleosides as new cytostatic agents: a convenient synthesis of 2,6-dideoxy-3-fluoro-4-keto-beta-D-glucopyranosyl analogues of uracil, 5-fluorouracil, thymine, N4-benzoyl cytosine and N6-benzoyl adenine” (Eur J Med Chem, 2009)

Legend:
[1] = tested on: L1210; experiment: Cytotoxicity against mouse L1210 cells; assay type: functional, cell-based
Outline: (§1)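 Proliferation of suspension tumour cells (murine L1210 and FM3A, human Molt4/C8 and CEM) was measured. IC50 is the compound concentration that inhibits cell proliferation by 50%.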

[2] = tested on: FM3A; experiment: Cytotoxicity against mouse FM3A cells; assay type: functional, cell-based; outline: as §1
[3] = Cytotoxicity against human Molt4/C8 cells; assay type: functional, cell-based; conditions: MOLT-4; outline: as §1
[4] = tested on: CCRF-CEM; experiment: Cytotoxicity against human CEM cells; assay type: functional, cell-based; outline: as §1
[5] = Cytotoxicity against MDCK cells assessed as reduction of cell viability by MTS dye staining; assay type: cell-based, Canis lupus familiaris; conditions: dog
Outline: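 MDCK cell viability read by colorimetric formazan-based MTS dye staining. CC50 is the compound concentration that reduces cell viability by 50%.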

[6] = Cytotoxicity against human HEL cells assessed as induction of microscopically visible alteration in cell morphology; assay type: cell-based; conditions: read-out: MIC
Outline: (§2)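 HEL, Vero and HeLa cell cultures were examined under the microscope for changes in cell morphology. MIC is the compound concentration that causes a microscopically visible alteration of cell morphology.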

[7] = Cytotoxicity against african green monkey Vero cells assessed as induction of microscopically visible alteration in cell morphology; assay type: cell-based; conditions: chlorocebus sabaeus, read-out: MIC; outline: as §2
[8] = tested on: HeLa; experiment: Cytotoxicity against human HeLa cells assessed as induction of microscopically visible alteration in cell morphology; assay type: functional; conditions: read-out: MIC; outline: as §2
[9] = tested on: L1210; experiment: Cytotoxicity against mouse L1210 cells assessed as inhibition of [3H]dThd incorporation into macromolecules; assay type: functional
Outline: (§3)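 L1210 and CEM cells were given radiolabelled [3H]dThd (DNA), [3H]Urd (RNA) or [3H]Leu (protein). Label incorporated into methanol-insoluble material was measured. IC50 is the concentration that inhibits precursor incorporation by 50%.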

[10] = tested on: CCRF-CEM; experiment: Cytotoxicity against human CEM cells assessed as inhibition of [3H]dThd incorporation into macromolecules; assay type: functional; outline: as §3
[11] = tested on: L1210; experiment: Cytotoxicity against mouse L1210 cells assessed as inhibition of [3H]Urd incorporation into macromolecules; assay type: functional; outline: as §3
[12] = tested on: CCRF-CEM; experiment: Cytotoxicity against human CEM cells assessed as inhibition of [3H]Urd incorporation into macromolecules; assay type: functional; outline: as §3
[13] = tested on: L1210; experiment: Cytotoxicity against mouse L1210 cells assessed as inhibition of [3H]Leu incorporation into macromolecules; assay type: functional; outline: as §3
[14] = tested on: CCRF-CEM; experiment: Cytotoxicity against human CEM cells assessed as inhibition of [3H]Leu incorporation into macromolecules; assay type: functional; outline: as §3

Row | SMILES | IC50 [1] | IC50 [2] | IC50 [3] | IC50 [4] | CC50 [5] | MCC [6] | MCC [7] | minimum cytotoxic concentration (MCC) [8] | IC50 [9] | IC50 [10] | IC50 [11] | IC50 [12] | IC50 [13] | IC50 [14]
1 | C[C@H]1O[C@@H](n2cc(F)c(=O)[nH]c2=O)C=C(F)C1=O | 0.82 µM | 0.49 µM | 3.3 µM | 3.7 µM | 0.6 µM | 20 µM | 20 µM | 20 µM | – | – | – | – | – | –
2 | C[C@H]1O[C@@H](n2cnc3c(NC(=O)c4ccccc4)ncnc32)C=C(F)C1=O | 2.4 µM | 6 µM | 5 µM | 4.3 µM | 12 µM | 20 µM | 20 µM | 20 µM | – | – | – | – | – | –
3 | C[C@H]1O[C@@H](n2ccc(=O)[nH]c2=O)C=C(F)C1=O | 2.9 µM | 16 µM | 2.5 µM | 2.2 µM | 0.6 µM | 20 µM | 20 µM | 20 µM | – | – | – | – | – | –
4 | C[C@H]1O[C@@H](n2ccc(NC(=O)c3ccccc3)nc2=O)C=C(F)C1=O | 1.4 µM | 11.9 µM | 1.6 µM | 1.7 µM | 8.2 µM | 20 µM | 20 µM | 20 µM | 12 µM | 11 µM | 10 µM | 12 µM | 12 µM | 7.9 µM
5 | Cc1cn([C@H]2C=C(F)C(=O)[C@@H](C)O2)c(=O)[nH]c1=O | 2.8 µM | 10 µM | 2.5 µM | 2.6 µM | 0.7 µM | 20 µM | 20 µM | 20 µM | – | – | – | – | – | –
